In the library only some 1.9% were active in any assay of this set; here they are far more common.
M4 antag: antagonists of human muscarinic M4 receptor (CHRM4); AID 624125; CHO-hM4 cells, ACh EC80, Fluo-8 calcium fluorescence; P08173; hit rate 0.73% among 360,000; inhibition, % at 3 µM;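 active = inhibition above its plate's cutoff, the mean inhibition of sample wells plus 3 SD, cut at about 27% in these data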;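 note: 0% = acetylcholine EC80 with DMSO and 100% = DMSO without agonist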
CHRM5 antagonist: blocks acetylcholine activation of human M5 receptor; inhibition, % at 3 µM; AID 624040; P08912; CHO-hM5 cells, Fluo-8 calcium fluorescence, ACh EC80; hit rate 0.59% among 360,000;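 active = inhibition above a per-plate cutoff, the mean of that plate's test compounds plus 3 SD, cut at about 27% in these data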;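 note: 0% = acetylcholine EC80 with DMSO and 100% = DMSO without agonist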
Target sequence (P08912 whole entry, looked up): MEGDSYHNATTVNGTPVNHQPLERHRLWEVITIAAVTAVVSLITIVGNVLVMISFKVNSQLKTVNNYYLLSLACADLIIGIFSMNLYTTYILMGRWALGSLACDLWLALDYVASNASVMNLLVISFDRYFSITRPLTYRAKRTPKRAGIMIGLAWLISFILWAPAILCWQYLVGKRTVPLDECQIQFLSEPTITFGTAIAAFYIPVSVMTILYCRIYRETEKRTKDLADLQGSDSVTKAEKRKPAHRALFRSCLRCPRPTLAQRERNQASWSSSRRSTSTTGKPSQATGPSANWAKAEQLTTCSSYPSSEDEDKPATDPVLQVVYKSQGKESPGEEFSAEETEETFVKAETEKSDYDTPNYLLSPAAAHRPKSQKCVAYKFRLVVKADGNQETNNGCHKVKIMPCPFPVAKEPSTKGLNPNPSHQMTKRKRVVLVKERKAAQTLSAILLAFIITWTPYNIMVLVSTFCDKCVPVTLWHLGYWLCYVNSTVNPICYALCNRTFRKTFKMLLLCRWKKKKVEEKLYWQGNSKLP
M4 PAM: positive allosteric modulators of human muscarinic M4 receptor; P08173; CHO-K1 hM4/Gqi5, Fluo-8 calcium fluorescence, ACh EC20; 0% = ACh EC20, 100% = maximal ACh; activation, % at 3 µM; hit rate 0.4% among 360,000; AID 624126;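 active = activation above its plate's cutoff, the mean activation of sample wells plus 3 SD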
M4 ag: agonists of human muscarinic M4 receptor (CHRM4); CHO-K1 hM4/Gqi5, Fluo-8 calcium fluorescence; vehicle 0%, full acetylcholine response 100%; activation, % at 3 µM; hit rate 0.14% among 360,000;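 active = activation above the run mean over all test wells plus 3 SD, cut at about 32% in these data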;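 note: peak over basal fluorescence ratio per well then scaled between controls; 0% = DMSO wells and 100% = acetylcholine at EC100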
M5 ag: CHRM5 agonism in calcium assay. P08912. CHO-K1 hM5 cells, Fluo-8 calcium fluorescence; 0% DMSO wells, 100% maximal acetylcholine response. activation, % at 3 µM. hit rate 0.19% among 360,000. AID 624037;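 active = activation above the run's mean over test compounds plus 3 SD, cut at about 23% in these data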;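 note: signal is peak over basal fluorescence ratio across the kinetic read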
M5 PAM: positive allosteric modulators of human muscarinic M5 receptor. CHO-K1 hM5, Fluo-8 calcium, ACh EC20 PAM; 0% = ACh EC20, 100% = ACh EC100. hit rate 0.3% among 360,000. activation, % at 3 µM. AID 624038;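 active = activation above the run cutoff, the mean activation of all test compounds plus 3 SD, cut at about 18% in these data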
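Assay system – human M5 receptor in CHO-K1 cells · Read-out – % activation, ACh-normalized · Technique – Fluo-8 calcium fluorescence · Dosing – single-point, 3 µM nominal · Incubation – Fluo-8 loading 80 min at 37 °C plus 30 min room temperature · Repeats – singlicate, one well per test compound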
* = called active by the depositor.

SMILES | M4 antag | CHRM5 antagonist | M4 PAM | M4 ag | M5 ag | M5 PAM
CCn1cc(CNC(=O)C2CCC(=O)N(Cc3ccccc3F)C2)cn1 (stereo not drawn) | -18 | 8 | 5 | 2 | -4 | -4
Cc1nc(-c2ccc(C(=O)Nc3cc(S(N)(=O)=O)ccc3C)cc2)cs1 | 30* | 0 | -11 | 1 | -3 | 1
CCCN(CC(=O)Nc1ccccc1OC)C(=O)CSc1ccc(Br)cc1C | -16 | 9 | 0 | 1 | -1 | -9
CCN1CCN(CNC(=O)c2cnccn2)CC1 | -1 | 5 | 19 | 1 | -2 | 21*
CN(C)CCN(Cc1ccco1)c1ccccn1 | 1 | 17 | -2 | 1 | -11 | -16
CCc1c(C)nc(SCC(N)=O)c(C#N)c1C | -1 | 5 | 0 | 1 | 1 | -1
CCN1/C(=C/c2ccc3cc(C)ccc3[n+]2CC)Sc2ccccc21 | 33* | 60* | -9 | 14 | 24* | -21
Cc1[nH]nc(-c2ccc(OCc3cnn(-c4ccccc4)c3)cc2O)c1Oc1ccccc1F | -1 | -6 | 24* | 2 | 2 | -1
CCOC(=O)c1cc(-c2ccccc2)sc1NC(=O)C(C)OC(=O)c1cccc(S(=O)(=O)N(C)C)c1 (stereo not drawn) | 12 | 7 | 5 | 1 | -1 | 20*
CCOCCCN(C(=O)c1snc(C(N)=O)c1N)C(C(=O)NC1CCCC1)c1ccc(O)cc1 (stereo not drawn) | 3 | -6 | -3 | 2 | 0 | 0
Cc1ccc(S(=O)(=O)c2ccc([N+](=O)[O-])o2)cc1 | 36* | 19 | -5 | 0 | -8 | -1
O=C(Nc1ccc(NS(=O)(=O)c2ccccc2)cc1)c1ccc(Cl)cc1 | 1 | 11 | -3 | 5 | -6 | -7
Cc1ccccc1CS(=O)(=O)c1nnc([C@H](CC(C)C)NC(=O)OC(C)(C)C)o1 | 28* | -1 | -11 | 2 | 1 | 5
CCN(CC)c1ncn(Cc2c(Cl)cccc2Cl)c2ncnc1-2 | 20 | -17 | 52* | 1 | -9 | -2
CCN1/C(=C/c2ccc3ccccc3[n+]2CC)C=Cc2ccccc21 | 45* | 29* | -12 | 7 | 0 | -13
O=C1CN(C(=O)COC(=O)c2c(F)cccc2Cl)c2ccccc2N1 | -6 | -5 | 5 | 3 | 4 | -6
Cc1cccc(N2CC(O)(c3cccs3)[N+]3=C2CCCC3)c1C (stereo not drawn) | 30* | 17 | -24 | 16 | -16 | -17
COc1cc2cc(CCCOC(=O)c3ccc(C#N)cc3)oc(=O)c2cc1OC | 1 | -8 | 5 | 0 | 4 | 15
O=C(CN1C(=O)COc2ccccc21)NCCN1CCC(Cc2ccccc2)CC1 | 28* | 10 | -30 | 15 | -5 | -16
CCOC(=O)c1c(NC(=O)COC(=O)CCOc2ccc(C)cc2)sc(C(=O)N(C)C)c1C | -7 | -26 | 13 | 1 | 0 | 19*
O=C(Nc1cccc(-c2cnc3ccccc3n2)c1)c1ccccc1 | -6 | -2 | 4 | 1 | 1 | -4
CC(C)c1ccc(NC2CCCN(C(=O)C3=NN(C)C(=O)CC3)C2)cc1 (stereo not drawn) | 6 | 5 | -2 | 1 | -3 | -4
CCn1c(NC(=O)c2ccccc2F)c(-c2cccs2)c(=O)c2ccccc21 | 29* | 1 | -34 | 0 | 7 | -9
COc1ccc(C(=O)c2sc(Nc3cccc(OC)c3)c(C(=O)Nc3cccc(C)c3C)c2N)cc1 | 21 | 3 | -12 | 19 | 10 | 7
O=C(O)CSc1nnc2c(n1)[nH]c1ccccc12 | 3 | 34* | 1 | 1 | -5 | -11
SMILES | M4 antag | CHRM5 antagonist | M4 PAM | M4 ag | M5 ag | M5 PAM
COc1ccc(NC(=O)COc2ccc(/C=N/O)cc2OC)cc1 | -12 | 3 | 8 | 9 | 2 | 2
Cc1noc(C)c1S(=O)(=O)Nc1ccc2c(c1)C(=O)N([C@H](C)CO)C[C@H](C)[C@@H](CN(C)S(=O)(=O)c1ccc(F)cc1)O2 | 0 | 5 | 1 | 0 | 1 | 3
CCOc1ccc(NC(=O)CN(C)C(=O)c2cccnc2Sc2ccc(C)c(C)c2)cc1OCC | -7 | -2 | 4 | 5 | 2 | 22*
Cc1cccc(NC(=S)NC2CCN(Cc3ccccc3)CC2)c1C | 5 | -7 | 24* | 5 | 0 | 9
N#C/C(=C/c1ccccc1)C(=O)NCc1ccccc1 | 5 | -9 | -3 | 1 | 1 | 3
COc1ccc(NS(=O)(=O)c2cccc(C(=O)NCC(c3ccccc3OC)N3CCCC3)c2)cc1 (stereo not drawn) | 18 | 21 | -10 | 1 | -10 | -34
CCCCN(C)C1=CC2=CC(=C(C#N)C#N)CCC2CC1 (stereo not drawn) | 81* | 84* | -25 | 439* | 670* | -24
Cc1ccccc1C(=O)N1CCN(S(=O)(=O)c2cccs2)CC1 | 27* | -8 | 0 | 0 | -1 | 2
CCCCNC(=O)C1c2ccccc2OCC(=O)N1Cc1cccnc1 (stereo not drawn) | -5 | -3 | 5 | 1 | 0 | 1
CCN1C[C@@H]2[C@@H]3C(=O)N(Cc4ccccc4)C(=O)[C@@H]3[C@](Cc3ccccc3)(C1=O)N2C(=O)c1ccc(C(F)(F)F)cc1 | -8 | -5 | 15 | 1 | 2 | 5
NC(=O)NN=C1C2CCCC1C(c1ccccc1)NC2c1ccccc1 (stereo not drawn) | 49* | 4 | -14 | -1 | 2 | -18
Cc1ccc2[nH]c(=O)c3cc(C(=O)NCCC(C)C)sc3c2c1 | 3 | 3 | 0 | 0 | -4 | 2
O=C(COC(=O)C1CC2C=CC1C2)Nc1cccc(S(=O)(=O)N2CCCCCC2)c1 (stereo not drawn) | 23 | 31* | -13 | 17 | 4 | -20
CCOC(=O)CC1(CCc2ccccc2)Oc2ccccc2N1S(=O)(=O)c1ccc(C)cc1 (stereo not drawn) | -8 | -12 | 12 | 3 | 1 | -4
CSc1nc(N)nc(SCC(=O)c2ccccc2)c1C#N | -5 | -8 | -3 | 9 | 5 | -10
CCOc1ccc(/C=C2\SC(=S)NC2=O)cc1OC | -2 | -5 | -2 | 3 | 1 | -1
COc1ccccc1NC(=O)C1CCCN(c2nc(C)cc(C)n2)C1 (stereo not drawn) | -4 | 8 | 17* | -1 | -4 | -7
C/C(=N/OC(=O)c1c(-c2c(Cl)cccc2Cl)noc1C)c1cnccn1 | 24 | 17 | -25 | 1 | -17 | -33
